VIM-2 inh: VIM-2 metallo-beta-lactamase inhibitors, primary screen, biochemical, epi-absorbance readout, Pseudomonas aeruginosa enzyme; actives 0.89% (n = 290,000); purified VIM-2, nitrocefin hydrolysis, epi-absorbance fluorescence; inhibition, % at 5.6 µM;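 active means inhibition above the mean of all tested compounds plus 3 SD, cutoff set per screening run, cut at about 7.5% in these data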;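 further: red hydrolysis product quenches plate fluorescence so inhibitors raise well fluorescence; 0% = enzyme with DMSO and 100% = DMSO without enzyme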
HGIII-sPLA2 inh: human group III sPLA2 inhibitors, primary screen, biochemical, QFRET, BODIPY PC-A2 liposome substrate. inhibition, % at 12.2 µM. actives 0.56% (n = 370,000). QFRET BODIPY PC-A2 liposome hydrolysis, fluorescence;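 active means inhibition above mean plus 3 SD of compounds lying within the high and low control bounds, cut at about 19% in these data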;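 further: 0% = median of test compound wells and 100% = no enzyme DMSO wells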
Target sequence (Q9NZ20 whole entry, looked up): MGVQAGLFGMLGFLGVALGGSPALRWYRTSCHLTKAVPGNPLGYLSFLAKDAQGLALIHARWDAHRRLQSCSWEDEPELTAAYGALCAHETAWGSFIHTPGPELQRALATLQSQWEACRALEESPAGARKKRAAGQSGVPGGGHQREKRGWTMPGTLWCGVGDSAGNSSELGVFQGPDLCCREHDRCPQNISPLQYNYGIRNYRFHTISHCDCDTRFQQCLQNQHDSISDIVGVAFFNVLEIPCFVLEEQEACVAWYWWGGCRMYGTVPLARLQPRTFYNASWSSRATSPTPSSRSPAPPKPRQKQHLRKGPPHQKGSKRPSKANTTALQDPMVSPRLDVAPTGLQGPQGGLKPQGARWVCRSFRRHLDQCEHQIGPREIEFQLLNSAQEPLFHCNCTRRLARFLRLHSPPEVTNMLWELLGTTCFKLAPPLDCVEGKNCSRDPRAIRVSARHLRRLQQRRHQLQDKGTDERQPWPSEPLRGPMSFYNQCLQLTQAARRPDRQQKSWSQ
M18AAP inhibitor: PfM18AAP inhibitors, malaria aminopeptidase, primary screen, biochemical, QFRET, recombinant enzyme. M18 aspartyl aminopeptidase (Plasmodium falciparum 3D7). H-Glu-NHMec fluorogenic cleavage. inhibition, % at 7.35 µM. actives 1.2% (n = 290,000);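 active means inhibition above the campaign mean inhibition over all tested compounds plus 3 SD, cut at about 28% in these data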;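 further: 0% = plate median of test compound wells and 100% = 2 mM ZnCl2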
IMP-1 inh-1: IMP-1 metallo-beta-lactamase inhibitors, primary screen, biochemical, epi-absorbance readout, Pseudomonas aeruginosa enzyme. metallo-beta-lactamase IMP-1 (Pseudomonas aeruginosa). purified IMP-1, nitrocefin hydrolysis, epi-absorbance fluorescence. inhibition, % at 5.6 µM. actives 0.45% (n = 290,000);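 active means inhibition above the mean plus 3 SD of all compounds in the same screening run, cut at about 4.5% in these data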;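 further: 0% = IMP-1 with DMSO and 100% = DMSO wells lacking enzyme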
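System: purified IMP-1; amount: IMP-1 0.2 nM before substrate addition; compound: single dose, 5.6 µM; times: 25 °C, 15 min preincubation, 25 min reaction; signal: Epi-absorbance via hydrolysed-nitrocefin quenching of white-plate fluorescence, 480/530 nm, EDTA stop; benchmarks: DMSO with and without IMP-1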
IMP-1 inh-2: IMP-1 metallo-beta-lactamase inhibitors, confirmation, selectivity assay for selective VIM-2 inhibitor project, biochemical, epi-absorbance readout, triplicate; shares compounds with VIM-2 inh; purified IMP-1, nitrocefin hydrolysis, epi-absorbance fluorescence; inhibition, % at 5.6 µM; 1,300 tested, under 10 active; AID 1856, 2009; call rule not given here;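 further: 0% = enzyme with vehicle and 100% = vehicle without enzyme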
VIM-2 FRET inh: VIM-2 inhibitors in FRET format, confirmation, artefact control for selective VIM-2 inhibitor project, biochemical, epi-absorbance artifact exclusion; shares compounds with VIM-2 inh; purified VIM-2, CCF2 FRET substrate hydrolysis; inhibition, % at 5.6 µM; actives 23% (n = 1,300); AID 1857, 2009;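 active means inhibition above the mean of all tested compounds plus 3 SD, cut at about 19% in these data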;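 further: 0% = VIM-2 plus DMSO and 100% = no enzyme wells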
TEM-1 inh: TEM-1 serine beta-lactamase inhibitors, counter-screen for VIM-2 inhibitor project, biochemical, epi-absorbance, HTS. Purified TEM-1, nitrocefin hydrolysis, epi-absorbance fluorescence. shares compounds with VIM-2 inh. actives 3% (n = 1,300). inhibition, % at 5.6 µM;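 active means inhibition above that campaign's mean inhibition plus 3 SD, cut at about 0.46% in these data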;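 further: 0% = TEM-1 with DMSO and 100% = TEM-1 with 100 µM potassium clavulanate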
VIM-2 confirm 2: VIM-2 metallo-beta-lactamase inhibitors, confirmation, biochemical, epi-absorbance, hits shared with IMP-1 screen | shares compounds with VIM-2 inh | actives 96% (n = 1,300) | purified VIM-2, nitrocefin hydrolysis | AID 2187, 2009 | inhibition, % at 5.6 µM;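 active means inhibition of the VIM-2 beta-lactamase enzyme above about 11% from the earlier first-round screen, limit read from the data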;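 further: 0% = VIM-2 with DMSO and 100% = buffer wells without enzyme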
Active calls of the source: *; · = no result shown. In the library only some 2.4% were active in any assay of this set; here they are far more common.

SMILES	VIM-2 inh	HGIII-sPLA2 inh	M18AAP inhibitor	IMP-1 inh-1	IMP-1 inh-2	VIM-2 FRET inh	TEM-1 inh	VIM-2 confirm 2
COc1cc(C(=O)N/N=C(\C)Cn2nc([N+](=O)[O-])cc2C)ccc1O	-3	1	-2	-5	·	·	·	·
Cc1cccc(-c2cnc(C(O)c3ccc(Cl)cc3C)[nH]2)c1 (stereo not given)	·	-5	·	·	·	·	·	·
COC(=O)c1c(NC(=O)c2ccco2)sc2c1CCN(C(C)=O)C2	21*	2	-4	-1	-3	-5	-6	30*
CN(C)CCCN1C(=O)c2cccc3c(Br)ccc(c23)C1=O	12*	2	-2	-1	-2	0	-6	18*
Cc1ccc(Nc2c3c(nc4ncnn24)CCC3)cc1	17*	3	-12	-1	-3	1	-5	24*
CCSc1ccc2nnc(-c3cccc(F)c3)n2n1	12*	1	1	-2	-3	-9	-6	23*
Cn1nc(-c2ccc(C(=O)N3CCN(CCO)CC3)cc2)c2ccccc2c1=O	65*	-5	3	-4	-3	2	-6	69*
CC(=O)Nc1ccc(S(=O)(=O)NNC(=O)c2ccc([N+](=O)[O-])cc2)cc1	1	6	21	-2	·	·	·	·
CCCc1cc(=O)oc2c3c(cc(OCC(=O)NCCCn4ccnc4)c12)OC(C)(C)CC3	17*	-17	4	0	-3	-16	-4	28*
CN(Cc1ccccc1)C(=O)c1cnc(Cc2c[nH]c3ccccc23)c(I)c1	·	-94	·	·	·	·	·	·
N#CCn1c(Cc2ccccc2)nc2ccccc2c1=O	-3	5	5	-2	·	·	·	·
COc1ccc(/C=C2/Sc3ccc(C(=O)NCCCN4CCOCC4)cc3NC2=O)cc1OC	22*	-19	8	-4	-4	19*	-13	25*
COc1cc(C(=O)N/N=C/c2coc3ccccc3c2=O)cc(OC)c1OC	18*	-12	30*	4	2	31*	-5	19*
Cc1nc2ccccc2c2oc(C(=O)NCCCN3CC(C)CC(C)C3)cc12 (stereo not given)	15*	-1	-2	-2	-2	1	-6	24*
O=P(O)(O)c1ccccc1OCCCCCOc1ccccc1P(=O)(O)O	62*	3	-13	1	-3	76*	-6	66*
Cc1cc(NCCCN)nc(-c2ccccc2O)n1	36*	-6	1	-4	-3	-1	-7	54*
Clc1cccc(CN2CCN(c3ncc(Cc4ccccc4)cn3)CC2)c1Cl	·	-4	·	·	·	·	·	·
O=C(CCN1C(=O)COc2ccccc21)NCc1ccco1	-1	3	2	1	·	·	·	·
COC(=O)c1c(NC(=O)C(=O)NCCCN2CCOCC2)sc2c1CC(C)(C)OC2	13*	-1	-2	-9	-3	2	-4	20*
COCCN1CC(O)=C(c2nc3ccccc3c(=O)[nH]2)C1=N	4	3	-8	-1	·	·	·	·
CCOC(=O)c1cnc(-n2nc(C)cc2C)nc1Nc1ccc(N(C)C)cc1	26*	16	-4	-4	-5	-35	-5	75*
Cc1cc(C(=O)Nc2c(F)cc(F)cc2Br)n(-c2ccccc2)n1	1	0	-5	-1	·	·	·	·
CCc1n[nH]c(=S)n1/N=C/C(C)=C\c1ccccc1	57*	15	-10	-2	-4	83*	-10	70*
CC(C)Oc1ccc(CNC(=O)Cn2c(=O)c3cccn3c3cccnc32)cc1	-2	7	-1	-4	·	·	·	·
CC(C)(C)C(=O)OC12CCCN(C1)/C(=C/c1ccncc1)C2 (stereo not given)	·	-1	·	·	·	·	·	·
SMILES	VIM-2 inh	HGIII-sPLA2 inh	M18AAP inhibitor	IMP-1 inh-1	IMP-1 inh-2	VIM-2 FRET inh	TEM-1 inh	VIM-2 confirm 2
O=C1CSC(=S)N1N=Cc1c(O)ccc2ccccc12	·	12	·	·	·	·	·	·
CCN(CC)c1nc(Oc2ccc(C(=O)NN)cc2)nc(Oc2ccc(C(=O)NN)cc2)n1	70*	0	3	-3	-4	8	-7	82*
Cc1cc(C)c2c(n1)sc1c(N3CCN(C)CC3)ncnc12	13*	8	-11	-1	-2	0	-4	21*
COc1ccccc1C(=O)NC1CCCCN(Cc2cccc(Cl)c2)C1=O (stereo not given)	·	-9	·	·	·	·	·	·
Cc1c(OC(C)C(=O)NCC(O)c2ccccc2)ccc2c3c(c(=O)oc12)CCC3 (stereo not given)	19*	1	1	0	-3	-1	-8	24*
CC(=O)Nc1ccc(S(=O)(=O)N[C@@H](C)C(=O)N2CCN(c3ccccn3)CC2)cc1	·	-1	·	·	·	·	·	·
COc1cccc(/C=N/Nc2ccc([N+](=O)[O-])cn2)c1O	-2	7	14	-3	·	·	·	·
CN(C)S(=O)(=O)c1ccc(C(=O)NCc2ccc3[nH]c4c(c3c2)CCCC4)cc1	14*	-28	8	3	1	28*	-2	25*
CCOC(=O)CCCCCC(=O)Nc1ccc2c(c1)C(=O)N([C@@H](C)CO)C[C@@H](C)[C@H](CN(C)C(=O)c1ccncc1)OCCCC[C@H](C)O2	·	-2	·	·	·	·	·	·
CC(C)N1C(=O)C(=O)N(CC(=O)N2c3ccccc3NC(=O)CC2C)C1=O (stereo not given)	·	8	·	·	·	·	·	·
O=C(CSc1nnc(NC(=O)c2ccccc2[N+](=O)[O-])s1)NC1CCCC1	15*	2	5	-2	-3	32*	-7	19*
Cc1ccc(NC(=O)C2CC(=O)N(c3ccccc3Cl)C2)cc1S(=O)(=O)N1CCOCC1 (stereo not given)	·	3	·	·	·	·	·	·
Cc1nccc(-c2ccc(-n3cnc4ccccc43)cc2)n1	17*	1	0	0	-3	-2	-6	33*
O=C(O)c1ccccc1Nc1ccc([N+](=O)[O-])cc1	-1	-4	-12	-4	·	·	·	·
O=C(CCNS(=O)(=O)c1ccccc1)OCc1ccc([N+](=O)[O-])cc1	·	12	·	·	·	·	·	·

Source: PubChem
